Experimental data: ChEMBL document CHEMBL1140177 (J Med Chem, 2008)
In brackets after ≈: the same amount, converted by molar mass.

Legend:
[1] = test system: Human immunodeficiency virus 1; assay: Antiviral activity against HIV1 with reverse transcriptase K103N mutant in presence of 40% normal human serum; format: functional, organism-based
[2] = target: Human immunodeficiency virus type 1 reverse transcriptase (Human immunodeficiency virus 1, UniProt Q72547, Y181C); assay: Inhibition of HIV1 RT polymerase Y181C mutant by SPA
[3] = Volume of distribution in rhesus monkey at 10 mg/kg, po and 1 mg/kg, iv; format: ADME, organism-based, Macaca mulatta; conditions: in vivo
In short: (§1)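 Two rhesus macaques, averaged. Oral dose 10 mpk in Imwitor/Tween; intravenous dose 1 mpk in DMSO.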

[4] = test system: Human immunodeficiency virus 1; assay: Antiviral activity against HIV1 with reverse transcriptase G190S mutant in presence of 40% normal human serum; format: functional, organism-based
[5] = test system: Human immunodeficiency virus 1; assay: Antiviral activity against HIV1 with reverse transcriptase K101E/G190A mutant in presence of 40% normal human serum; format: functional, organism-based
[6] = Volume of distribution in Sprague-Dawley rat at 10 mg/kg, po and 2 mg/kg, iv; format: ADME, organism-based; conditions: in vivo
[7] = Volume of distribution in Beagle dog at 2 mg/kg, po and 0.25 mg/kg, iv; format: ADME, organism-based, Canis lupus familiaris; conditions: in vivo
In short: (§2)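 Two beagle dogs, averaged. Oral dose 2 mpk in Imwitor/Tween; intravenous dose 0.25 mpk in DMSO.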

[8] = test system: Human immunodeficiency virus 1; assay: Antiviral activity against HIV1 with reverse transcriptase K103N/P225H mutant in presence of 40% normal human serum; format: functional, organism-based
[9] = test system: Human immunodeficiency virus 1; assay: Antiviral activity against HIV1 with reverse transcriptase K103N/G190A mutant in presence of 40% normal human serum; format: functional, organism-based
[10] = Oral bioavailability in Beagle dog at 2 mg/kg; format: ADME, organism-based, Canis lupus familiaris; conditions: in vivo; in short: as §2
[11] = Clearance in Beagle dog at 2 mg/kg, po and 0.25 mg/kg, iv; format: ADME, organism-based, Canis lupus familiaris; conditions: in vivo; in short: as §2
[12] = test system: Human immunodeficiency virus 1; assay: Antiviral activity against HIV1 with reverse transcriptase Y181C/G190A mutant in presence of 40% normal human serum; format: functional, organism-based
[13] = test system: Human immunodeficiency virus 1; assay: Antiviral activity against wild type HIV1 infected in human MT4 cells after 72 hrs in presence of 10% fetal bovine serum; format: functional; conditions: Human immunodeficiency virus 1, MT4, 72 h; read-out: CIC95
In short: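 MT-4 human T-lymphoid cells in RPMI 1640 with 10% FBS. CIC95 is the concentration that inhibits viral spread by >95%. Values are either geometric means of two determinations or given with standard deviations for n > 3 or n > 50.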

[14] = AUC in Sprague-Dawley rat at 10 mg/kg, po; format: ADME, organism-based; set-up: dose 10 mg/kg, route oral; conditions: plasma
[15] = target: Human immunodeficiency virus type 1 reverse transcriptase (Human immunodeficiency virus 1, UniProt Q72547); assay: Inhibition of wild type HIV1 RT polymerase by SPA
[16] = Half life in Beagle dog at 2 mg/kg, po and 0.25 mg/kg, iv; format: ADME, organism-based, Canis lupus familiaris; conditions: in vivo; in short: as §2
[17] = test system: Human immunodeficiency virus 1; assay: Antiviral activity against HIV1 with reverse transcriptase G190A mutant in presence of 40% normal human serum; format: functional, organism-based
[18] = test system: Human immunodeficiency virus 1; assay: Antiviral activity against wild type HIV1 in presence of 40% normal human serum; format: functional, organism-based
In short: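 Monogram Bioscience PhenoScreen cell-culture assay run with 40% NHS. […] Value is the geometric mean of n = 2.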

[19] = Oral bioavailability in Sprague-Dawley rat at 10 mg/kg; format: ADME, organism-based; conditions: in vivo
[20] = AUC in rhesus monkey at 10 mg/kg, po; format: ADME, organism-based, Macaca mulatta; set-up: dose 10 mg/kg, route oral; conditions: plasma
[21] = target: Human immunodeficiency virus type 1 reverse transcriptase (Human immunodeficiency virus 1, UniProt Q72547, K103N); assay: Inhibition of HIV1 RT polymerase K103N mutant by SPA
[22] = test system: Human immunodeficiency virus 1; assay: Antiviral activity against HIV1 with reverse transcriptase K103N/Y181C mutant in presence of 40% normal human serum; format: functional, organism-based
[23] = Oral bioavailability in rhesus monkey at 10 mg/kg; format: ADME, organism-based, Macaca mulatta; conditions: in vivo
[24] = Solubility at pH 7; format: physicochemical; conditions: buffer
[25] = Clearance in rhesus monkey at 10 mg/kg, po and 1 mg/kg, iv; format: ADME, organism-based, Macaca mulatta; conditions: in vivo; in short: as §1
[26] = AUC in Beagle dog at 2 mg/kg, po; format: ADME, organism-based, Canis lupus familiaris; set-up: dose 2 mg/kg, route oral; conditions: plasma; in short: as §2
[27] = Half life in Sprague-Dawley rat at 10 mg/kg, po and 2 mg/kg, iv; format: ADME, organism-based; conditions: in vivo
[28] = Half life in rhesus monkey at 10 mg/kg, po and 1 mg/kg, iv; format: ADME, organism-based, Macaca mulatta; conditions: in vivo; in short: as §1
[29] = test system: Human immunodeficiency virus 1; assay: Antiviral activity against HIV1 with reverse transcriptase K103N mutant infected in human MT4 cells after 72 hrs in presence of 10% fetal bovine serum; format: functional; conditions: Human immunodeficiency virus 1, MT4, 72 h; read-out: CIC95
In short: (§3)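 Mutant HIV-1 spread was assayed in MT-4 human T-lymphoid cells kept in RPMI 1640 with 10% FBS. CIC95 is the concentration that inhibits viral spread by >95%. Values are geometric means of two determinations, or mean with standard deviation where n > 3. Cytotoxicity was checked up to an assay limit of 8.3 µM.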

[30] = Solubility at pH 2; format: physicochemical; conditions: buffer
[31] = test system: Human immunodeficiency virus 1; assay: Antiviral activity against HIV1 with reverse transcriptase Y181C mutant infected in human MT4 cells after 72 hrs in presence of 10% fetal bovine serum; format: functional; conditions: Human immunodeficiency virus 1, MT4, 72 h; read-out: CIC95; in short: as §3
[32] = test system: Human immunodeficiency virus 1; assay: Antiviral activity against HIV1 with reverse transcriptase K103N/V179E mutant in presence of 40% normal human serum; format: functional, organism-based
[33] = Clearance in Sprague-Dawley rat at 10 mg/kg, po and 2 mg/kg, iv; format: ADME, organism-based; conditions: in vivo
[34] = test system: Human immunodeficiency virus 1; assay: Antiviral activity against HIV1 with reverse transcriptase L100I mutant in presence of 40% normal human serum; format: functional, organism-based
[35] = test system: Human immunodeficiency virus 1; assay: Antiviral activity against HIV1 with reverse transcriptase Y181C mutant in presence of 40% normal human serum; format: functional, organism-based
[36] = test system: Human immunodeficiency virus 1; assay: Antiviral activity against HIV1 with reverse transcriptase Y188L mutant in presence of 40% normal human serum; format: functional, organism-based
[37] = test system: Human immunodeficiency virus 1; assay: Antiviral activity against wild type HIV1 infected in human MT4 cells after 72 hrs in presence of 50% normal human serum; format: functional; conditions: Human immunodeficiency virus 1, MT4, 72 h; read-out: CIC95
In short: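 MT-4 human T-lymphoid cells in RPMI 1640 with 50% NHS. CIC95 is the concentration that inhibits viral spread by >95%. Values are either geometric means of two determinations or given with standard deviations for n > 3 or n > 50.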

## N#Cc1cc(Cl)cc(Oc2cc(OCc3n[nH]c4ncccc34)ccc2Cl)c1
[1]
  IC50: 2.5 nM
[2]
  IC50: 0.2 nM
[3]
  Vd: 4.4 L/kg
[4]
  IC50: 6.8 nM
[5]
  IC50: 4.8 nM
[6]
  Vd: 5.3 L/kg
[7]
  Vd: 2.6 L/kg
[8]
  IC50: 4.8 nM
[9]
  IC50: 4 nM
[10]
  bioavailability: 17%
[11]
  clearance: 8.9 mL/min/kg
[12]
  IC50: 17.1 nM
[13]
  IC95: 10.3 nM
[14]
  AUC: 9.5 µM·h
[15]
  IC50: 0.4 nM
[16]
  half-life: 11.8 h
[17]
  IC50: 1.8 nM
[18]
  IC50: 1.5 nM
[19]
  bioavailability: 58%
[20]
  AUC: 0.3 µM·h
[21]
  IC50: 0.5 nM
[22]
  IC50: 34.1 nM
[23]
  bioavailability: 3%
[24]
  solubility: 0.1 µg/mL (≈ 0.243 µM)
[25]
  clearance: 19 mL/min/kg
[26]
  AUC: 1.6 µM·h
[27]
  half-life: 4.1 h
[28]
  half-life: 8.2 h
[29]
  IC95: 14.6 nM
[30]
  solubility: < 0.1 µg/mL
[31]
  IC95: 22 nM
[32]
  IC50: 6 nM
[33]
  clearance: 28 mL/min/kg
[34]
  IC50: 1.1 nM
[35]
  IC50: 4.1 nM
[36]
  IC50: 900 nM
[37]
  IC95: 34 nM

## N#Cc1cc(Cl)cc(Oc2cc(OCc3n[nH]c4cccnc34)ccc2Cl)c1
[2]
  IC50: 740 nM
[13]
  IC95: 307 nM
[15]
  IC50: 3.6 nM
[21]
  IC50: 40 nM
[29]
  IC95: 2770 nM
[37]
  IC95: 922 nM

## N#Cc1cc(Cl)cc(Oc2cc(OCc3n[nH]c4cnccc34)ccc2Cl)c1
[2]
  IC50: 3.9 nM
[13]
  IC95: 10.8 nM
[15]
  IC50: 0.8 nM
[21]
  IC50: 1.3 nM
[29]
  IC95: 34.2 nM
[31]
  IC95: 31 nM
[37]
  IC95: 34 nM

## O=C1Nc2ccc(Cl)cc2[C@@](C#CC2CC2)(C(F)(F)F)O1 [EFAVIRENZ]
[13]
  IC95: 4.6 nM
[29]
  IC95: 245 nM
[31]
  IC95: 87 nM
[37]
  IC95: 42 nM
